# Avidin bead fluor: avidin bead compound fluorescence profile; Avidin beads, compound fluorescence 488/530 nm, flow cytometry; stronger effect = higher value; fluorescence (KMESF) at 10 µM; actives 0.38% (n = 220,000); in the data active means fluorescence above about 47
# L major viab: inhibitors of Leishmania major promastigote growth; Leishmania major promastigotes, resazurin fluorescence viability; inhibition, % at 10 µM; actives 9% (n = 200,000); AID 1063;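 further: promastigotes grown with compound for 44 hours at 28 °C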
# ABCB1 inh: inhibitors of human ABCB1 transporter, ABCG2 counter-screen. P08183. AID 1326. CCRF-Adr cells, JC-1 efflux, flow cytometry. inhibition, % at 6.6 µM. actives 0.067% (n = 190,000); in the data active means inhibition above about 40%;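 further: higher value means more JC-1 retained so stronger ABCB1 efflux block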
# ABCG2 block: blocks JC-1 efflux by human ABCG2 transporter; Q9UNQ0; IgMXP3 cells, flow cytometry; inhibition, % at 6.6 µM; actives 0.1% (n = 190,000);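 active means inhibition above 80%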
#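 test system = two drug-resistant human cell lines, ABCG2 and ABCB1 | amount = 3 million cells/mL final, two lines in 1:1 ratio | reagent = JC-1 transporter substrate | doses = one concentration, 6.6 µM final | incubation = 10 min at 25 °C | signal = flow cytometric JC-1 green MFI at 530 nm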
# GSH fluor: compound fluoresces at 488/530 nm on GSH beads; actives 0.25% (n = 190,000); GSH beads flow cytometry, compound fluorescence 488/530 nm; stronger effect = higher value; AID 1776; fluorescence (KMESF) at 10 µM; in the data active means fluorescence above about 89;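 further: glutathione beads carrying GST-tagged Bcl family fusion proteins plus one bare bead set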
# PKD1 inh: PKD1 (human) kinase inhibition. Q15139. PKD1 kinase fluorescence polarization assay. inhibition, % (concentration not given with the values). actives 0.056% (n = 200,000)
# Numbers stand for hits; – = inactive; · = no result given. Only a selection was taken, and hits are over-represented in it overall. Unless noted, no stated cut-off is given here; in the data, active means inhibition above about 50%; inactive means the rest.
SMILES,Avidin bead fluor,L major viab,ABCB1 inh,ABCG2 block,GSH fluor,PKD1 inh
CCN(Cc1ccccc1)C(c1ccccn1)c1nnnn1C(C)(C)CC (configuration not stated),–,–,–,–,–,–
COC(=O)CN1C(=S)N(c2ccc(Cl)cc2)C(=O)C1CC(=O)Nc1ccccc1 (configuration not stated),–,64,–,–,–,–
CC1CC(C)CN(CCC(=O)Nc2cccc(Cl)c2)C1 (configuration not stated),–,83,–,–,–,–
COc1ccccc1/C=c1\sc2nc(-c3cccs3)nn2c1=O,·,–,·,·,·,–
COCCN(Cc1ccccc1)C(=S)Nc1ccc(OC(F)F)cc1,–,–,–,–,–,–
CN1/C(=C\C(=O)c2ccco2)C(C)(C)c2ccccc21,–,83,–,–,–,–
NC1=NS(=O)(=O)NC1c1ccc(F)cc1 (configuration not stated),–,–,–,–,–,–
O=C(/C=C/c1ccccc1Cl)Nc1ccncc1,–,100,–,–,–,–
Cc1ccc(S(=O)(=O)N2CCC(C(=O)NCCCN3CCCCCC3)CC2)cc1,–,–,–,–,–,–
O=C(CSc1ncc(C(F)(F)F)cc1Cl)N1CCN(S(=O)(=O)c2ccccc2)CC1,–,–,–,–,–,–
CCN(CC)c1ccc(NC(=O)C2CC(=O)N(Cc3ccccc3)C2)cc1 (configuration not stated),–,–,–,–,–,–
O=c1c2ccccc2nc(SCc2cccc(F)c2)n1Cc1ccco1,72,–,–,–,–,–
NC(=O)c1nsc(C(=O)N(c2ccccc2)C(C(=O)NCC2CCCO2)c2cccs2)c1N (configuration not stated),–,72.9,–,–,–,–
CCc1ccc(N(C(=O)CCC(=O)Nc2cc(C)on2)C(C(=O)NC2CCCC2)c2ccco2)cc1 (configuration not stated),–,96,–,–,–,–
CCOC(=O)C1(Cc2ccccc2)CCN(Cc2ccc(COC)o2)CC1,–,–,–,–,–,–
CCOc1ccc(OCC)c(S(=O)(=O)NCCOC23CC4CC(CC(C4)C2)C3)c1,–,78,–,–,–,–
COc1ccc(C(CNC(=O)c2oc3ccc(Br)cc3c2C)N2CCCCC2)cc1 (configuration not stated),–,60,–,–,–,–
CCN(c1ccccc1)S(=O)(=O)c1ccc(C(=O)OC(C)C(=O)NCCC2=CCCCC2)cc1 (configuration not stated),–,96,–,–,–,–
CC(C)C(=O)N1CCN(c2cc(N3CCN(C)CC3)c(F)cc2[N+](=O)[O-])CC1,–,96.0,–,–,–,–
CCNc1cc(N2CCN(S(=O)(=O)c3ccc4c(c3)CCCC4)CC2)ccc1[N+](=O)[O-],–,–,–,–,–,–
C1=CC2CC1CC2CN1CCN(c2ccccc2)CC1 (configuration not stated),–,85,–,–,–,–
Cc1cc2oc(=O)cc(CN3CCN(S(=O)(=O)c4ccc5c(c4)OCCO5)CC3)c2cc1C,–,–,–,–,–,–
Cc1ccc(S(=O)(=O)C(NC(=O)c2ccccc2)=C(Cl)Cl)cc1,·,61.7,·,·,·,–
CCCN(CCC)c1nc(N)nc(-c2cc(Cl)ccc2OC)n1,–,58,–,–,–,–
COC(=O)c1ccc(C)c(NS(=O)(=O)c2ccc3c(c2)OCCO3)c1,–,100,–,–,–,–
SMILES,Avidin bead fluor,L major viab,ABCB1 inh,ABCG2 block,GSH fluor,PKD1 inh
S=c1[nH]nc(-c2cccnc2)n1C1CCCCC1,–,53.0,·,–,–,–
c1ccc(Nc2c3c(nc4ccccc24)CCC3)cc1,–,75.9,–,–,–,–
CCCCCCCNC(=O)C1CC(=O)N(C)C(=Nc2ccc(OC)cc2)S1 (configuration not stated),–,–,–,–,–,–
COC(=O)c1cc(C(=O)Nc2ccc(S(N)(=O)=O)cc2)cc([N+](=O)[O-])c1,–,61,–,–,–,–
CN1CCN(c2ccc(NC(=O)c3ccc(-c4ccc(Br)cc4)o3)cc2)CC1,–,99,–,–,–,–
CC1=CC2=NC(=O)/C(=C\c3ccc(-c4cccc(Cl)c4)o3)C(=N)N2O1,–,58,–,–,–,–
